Assay results as given in ChEMBL document CHEMBL3414479, “Structure-based lead optimization and biological evaluation of BAX direct activators as novel potential anticancer agents” (J Med Chem, 2015).
Active and inactive are the calls of the source. No cut-off for these calls is given here.

Key:
MEF [1] = test: Induction of apoptosis in Bax-deficient MEF assessed as appearance of fragmented nuclei and cell membrane blebbing at 15 uM after 24 hrs by DAPI staining; format: functional, cell-based; settings: Mus musculus
Outline: (§1)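 MEF wild-type or knockout clones (Bcl2, Bad, Bid, Bak, Bax, Bax/Bak) treated 24 h with compound (15 µM for single-concentration data) or 0.1% DMSO vehicle; apoptosis scored by fragmented nuclei and membrane blebbing. EC50 values are means of three experiments with s.d.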

MEF [2] = test: Induction of apoptosis in Bcl2-deficient MEF assessed as appearance of fragmented nuclei and cell membrane blebbing at 15 uM after 24 hrs by DAPI staining; format: functional, cell-based; settings: Mus musculus; outline: as §1
Bcl-2-like protein 1 = Bcl-2-like protein 1 (Homo sapiens, UniProt Q07817); test: Displacement of FITC-BIM from recombinant human Bcl-XL expressed in Escherichia coli after 30 mins by fluorescence polarization assay
Sequence of Bcl-2-like protein 1 (Q07817 whole entry): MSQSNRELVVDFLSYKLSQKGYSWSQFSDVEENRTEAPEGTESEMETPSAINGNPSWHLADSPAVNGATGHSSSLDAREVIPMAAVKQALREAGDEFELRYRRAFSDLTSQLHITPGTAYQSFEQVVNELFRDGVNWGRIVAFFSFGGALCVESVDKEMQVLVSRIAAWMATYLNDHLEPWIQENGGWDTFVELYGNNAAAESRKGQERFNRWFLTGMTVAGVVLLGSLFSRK
Outline: (§2)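 Fluorescence polarization competition: serial compound dilutions in 20 mM Hepes-KOH pH 7.4, 150 mM NaCl with 50 nM FITC-BIM; after 5 min, E. coli-expressed recombinant protein added at 1 µM; polarization read after 30 min incubation. Triplicates; Ki from nonlinear regression of competitive binding curves.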

MEF [3] = test: Induction of apoptosis in Bak-deficient MEF assessed as appearance of fragmented nuclei and cell membrane blebbing at 15 uM after 24 hrs by DAPI staining; format: functional, cell-based; settings: Mus musculus; outline: as §1
MEF [4] = test: Induction of apoptosis in Bax/Bak-deficient MEF assessed as appearance of fragmented nuclei and cell membrane blebbing at 15 uM after 24 hrs by DAPI staining; format: functional, cell-based; settings: Mus musculus; outline: as §1
MEF [5] = test: Induction of apoptosis in MEF assessed as appearance of fragmented nuclei and cell membrane blebbing at 15 uM after 24 hrs by DAPI staining; format: functional, cell-based; settings: Mus musculus; outline: as §1
MEF [6] = test: Induction of apoptosis in Bid-deficient MEF assessed as appearance of fragmented nuclei and cell membrane blebbing at 15 uM after 24 hrs by DAPI staining; format: functional, cell-based; settings: Mus musculus; outline: as §1
[7] = target: Apoptosis regulator Bcl-2 (Homo sapiens, UniProt P10415); test: Displacement of FITC-BIM from recombinant human Bcl-2 expressed in Escherichia coli after 30 mins by fluorescence polarization assay; outline: as §2
Sequence of Apoptosis regulator Bcl-2 (P10415 whole entry, the tested form may be a part): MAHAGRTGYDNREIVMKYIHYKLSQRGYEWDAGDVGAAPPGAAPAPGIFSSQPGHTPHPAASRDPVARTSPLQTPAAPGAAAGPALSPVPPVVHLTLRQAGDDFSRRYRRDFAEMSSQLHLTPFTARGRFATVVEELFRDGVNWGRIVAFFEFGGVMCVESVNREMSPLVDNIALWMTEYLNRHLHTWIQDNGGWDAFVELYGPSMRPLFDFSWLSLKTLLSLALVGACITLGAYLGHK

MEF [8] = test: Induction of apoptosis in Bad-deficient MEF assessed as appearance of fragmented nuclei and cell membrane blebbing at 15 uM after 24 hrs by DAPI staining; format: functional, cell-based; settings: Mus musculus; outline: as §1
MEF [9] = test: Induction of apoptosis in Bax-deficient MEF assessed as appearance of fragmented nuclei and cell membrane blebbing after 24 hrs by DAPI staining; format: functional, cell-based; settings: Mus musculus; outline: as §1
MEF [10] = test: Induction of apoptosis in wild-type MEF assessed as appearance of fragmented nuclei and cell membrane blebbing after 24 hrs by DAPI staining; format: functional, cell-based; settings: Mus musculus; outline: as §1
MEF [11] = test: Induction of apoptosis in Bad-deficient MEF assessed as appearance of fragmented nuclei and cell membrane blebbing after 24 hrs by DAPI staining; format: functional, cell-based; settings: Mus musculus; outline: as §1
MEF [12] = test: Induction of apoptosis in Bak-deficient MEF assessed as appearance of fragmented nuclei and cell membrane blebbing after 24 hrs by DAPI staining; format: functional, cell-based; settings: Mus musculus; outline: as §1
MEF [13] = test: Induction of apoptosis in Bcl2-deficient MEF assessed as appearance of fragmented nuclei and cell membrane blebbing after 24 hrs by DAPI staining; format: functional, cell-based; settings: Mus musculus; outline: as §1
MEF [14] = test: Induction of apoptosis in Bax/Bak-deficient MEF assessed as appearance of fragmented nuclei and cell membrane blebbing after 24 hrs by DAPI staining; format: functional, cell-based; settings: Mus musculus; outline: as §1
MEF [15] = test: Induction of apoptosis in Bid-deficient MEF assessed as appearance of fragmented nuclei and cell membrane blebbing after 24 hrs by DAPI staining; format: functional, cell-based; settings: Mus musculus; outline: as §1
[16] = system: Lewis lung carcinoma cell line; test: Antitumor activity against mouse LLC cells allografted in BD2F mouse assessed as tumor growth inhibition at 1.25 mg/kg, ip administered every other day for 5 treatments relative to control; format: functional; settings: route intraperitoneal, read-out: TGI
[17] = system: Lewis lung carcinoma cell line; test: Antitumor activity against mouse LLC cells allografted in C57BL/6 mouse assessed as tumor growth inhibition at 60 mg/kg, ip administerd for 14 days measured on day 15 relative to control; settings: read-out: TGI

SMILES	Activity (MEF [1])	Activity (MEF [2])	Ki (Bcl-2-like protein 1)	Activity (MEF [3])	Activity (MEF [4])	Activity (MEF [5])	Activity (MEF [6])	Ki [7]	Activity (MEF [8])	EC50 (MEF [9])	EC50 (MEF [10])	EC50 (MEF [11])	EC50 (MEF [12])	EC50 (MEF [13])	EC50 (MEF [14])	EC50 (MEF [15])	inhibition in vivo at 1.25 mg/kg [16]	inhibition in vivo at 60 mg/kg [17]
CC1=NN(c2nc(-c3ccccc3)cs2)C(=O)/C1=C/c1ccccc1	Active	Active	2.4 µM	Active	inactive	Active	Active	1.9 µM	Active									
CC1=NN(c2nc(-c3ccccc3)cs2)C(=O)/C1=C/c1ccc2ccccc2c1	Active	Active	3.4 µM	Active	inactive	Active	Active	2 µM	Active									
CCOc1ccccc1N/N=C1/C(=O)N(c2nc(-c3ccccc3)cs2)N=C1C			> 100 µM					3 µM		> 50 µM	7.7 µM	3.5 µM	6 µM	3.2 µM	> 50 µM	4 µM		
COc1cccc2c1C(=O)c1c(O)c3c(c(O)c1C2=O)C[C@@](O)(C(=O)CO)C[C@@H]3O[C@H]1C[C@H](N)[C@H](O)[C@H](C)O1 [DOXORUBICIN]																	40%	
O=P1(N(CCCl)CCCl)NCCCO1 (stereo not given) [CYCLOPHOSPHAMIDE ANHYDROUS]																		40%
CCOc1ccccc1N/N=C1\C(=O)N(c2cccc(-c3ccc(N(C)C)cc3)c2)N=C1C	Active	Active	> 100 µM	Active	inactive	Active	Active	4.2 µM	Active									
CC1=NN(c2nc(-c3ccccc3)cs2)C(=O)/C1=C/c1ncc[nH]1	Active	Active	6.8 µM	Active	inactive	Active	Active	2 µM	Active									
CC1=NN(c2nc(-c3ccccc3)cs2)C(=O)/C1=C/C(c1ccccc1)c1ccccc1	Active	Active	> 100 µM	Active	inactive	Active	Active	1.6 µM	Active									
CCOc1ccccc1C(=O)C(=O)C1C(=O)N(c2nc(-c3ccccc3)cs2)N=C1C (stereo not given)			> 100 µM		inactive	inactive		> 100 µM										
